Published values pooled from the literature.
Each line is one published result; the experiments were not run side by side.
Target: Serine/threonine-protein kinase D3 (PRKD3, Homo sapiens, UniProt O94806)
Sequence (O94806 1-890, as in one of the studies): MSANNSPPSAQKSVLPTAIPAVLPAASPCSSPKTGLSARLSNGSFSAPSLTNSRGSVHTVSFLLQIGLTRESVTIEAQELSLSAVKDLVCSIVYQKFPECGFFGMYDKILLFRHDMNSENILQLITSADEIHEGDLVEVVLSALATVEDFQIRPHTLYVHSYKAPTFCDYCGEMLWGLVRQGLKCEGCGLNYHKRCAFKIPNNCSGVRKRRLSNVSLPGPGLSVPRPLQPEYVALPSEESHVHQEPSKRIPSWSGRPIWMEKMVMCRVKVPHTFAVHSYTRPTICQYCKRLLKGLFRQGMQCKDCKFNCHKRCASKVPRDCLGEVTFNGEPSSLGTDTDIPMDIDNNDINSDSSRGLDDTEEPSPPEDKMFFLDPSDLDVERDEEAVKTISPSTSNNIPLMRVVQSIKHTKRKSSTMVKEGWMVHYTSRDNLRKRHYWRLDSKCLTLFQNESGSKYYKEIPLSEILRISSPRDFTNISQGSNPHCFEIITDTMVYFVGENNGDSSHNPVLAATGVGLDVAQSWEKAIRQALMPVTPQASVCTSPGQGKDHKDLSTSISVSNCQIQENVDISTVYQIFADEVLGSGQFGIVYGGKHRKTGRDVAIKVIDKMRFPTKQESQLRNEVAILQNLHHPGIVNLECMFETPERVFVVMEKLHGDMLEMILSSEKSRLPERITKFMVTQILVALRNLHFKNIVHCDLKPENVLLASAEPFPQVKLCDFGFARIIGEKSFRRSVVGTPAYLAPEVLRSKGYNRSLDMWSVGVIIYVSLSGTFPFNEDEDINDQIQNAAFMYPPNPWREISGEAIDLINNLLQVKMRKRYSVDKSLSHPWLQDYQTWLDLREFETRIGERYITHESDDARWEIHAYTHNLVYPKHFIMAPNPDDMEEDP

For `CC(C)(C)c1cc(C=C(C#N)C#N)cc(Br)c1O`, the remaining activity was 92.7% (enzyme activity; inhibitor; 0.5 µM).
The remaining binding of `COc1ncccc1-c1cnn2ccc(N3CCN(C(=O)OC(C)C)CC3)nc12` is reported as 100% (binding; competition with immobilised ligand; 1 µM).
`COc1cc(Nc2ncc(F)c(Nc3ccc4c(n3)NC(=O)C(C)(C)O4)n2)cc(OC)c1OC` has an inhibition of 0% (binding; 10 µM).
With `Nc1ncc(-c2nc(N3CCOCC3)nc(N3CCOCC3)n2)c(C(F)F)n1` the remaining binding was 67% (binding; competition with immobilised ligand; 10 µM).
With `Cc1nn(C)cc1-c1nc2c(N3CCN(Cc4ccc(Cl)cc4)CC3)c(Cl)cnc2[nH]1` the remaining binding was 100% (binding; competition with immobilised ligand; 1 µM).
`N#CC1(c2ccccn2)CCN(Cc2cc(C(=O)O)c(=O)n3ccccc23)CC1` has a remaining binding of 98% (cell-free assay; competition with immobilised ligand; 1 µM).
The remaining signal of `O=c1[nH]c2ccccc2n1C1CCN(Cc2ccc(-c3[nH]c4cc5ncnc5cc4nc3-c3ccccc3)cc2)CC1` is reported as 99.5% (cell-free assay; 0.5 µM).
`Cn1cc(-c2cc(F)cc(N3CCn4c(cc5c4CCCC5)C3=O)c2CO)cc(Nc2ccc(N3CCN(C4COC4)CC3)cn2)c1=O` has an inhibition of 11% (enzyme activity; inhibitor; 0.1 µM).
With `Cn1cncc1[C@](O)(COc1ccc(C#N)cc1-c1ccc(OC(F)(F)F)cc1)c1ccc(C#N)cc1` the remaining binding was 100% (cell-free assay; competition with immobilised ligand; 1 µM).
